Bounds are passed on as bounds.

We go through 17 compounds from ChEMBL document CHEMBL4819086, “Discovery of neuroprotective agents that inhibit human prolyl hydroxylase PHD2” (Bioorg Med Chem, 2021).

The target in one data set is Egl nine homolog 1 (Homo sapiens, UniProt Q9GZT9). Nature of the data set: Inhibition of recombinant human PHD2 (181 to 426 residues) using DLDLEMLAPYIPMDDDFQL peptide as substrate preincubated for 15 mins followed by substrate addition and measured after 15 mins by Q-TOF mass spectrometric analysis. In a few lines: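 Catalytic domain tPHD2 181–426 at 150 nM final in 50 mM Tris.Cl pH 7.5, 50 mM NaCl, with 0.5% DMSO. Substrate is CODD peptide (C-terminal amide). Enzyme equilibrated with compound for 15 min, then substrate with 2-oxoglutarate added and reacted for 15 min. Hydroxylated product measured by C4 SPE-MS. 11-point 3-fold titrations, normalised to no-enzyme control, IC50 by non-linear regression.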
Chain of Egl nine homolog 1 (Q9GZT9 whole entry, the tested form may be a part): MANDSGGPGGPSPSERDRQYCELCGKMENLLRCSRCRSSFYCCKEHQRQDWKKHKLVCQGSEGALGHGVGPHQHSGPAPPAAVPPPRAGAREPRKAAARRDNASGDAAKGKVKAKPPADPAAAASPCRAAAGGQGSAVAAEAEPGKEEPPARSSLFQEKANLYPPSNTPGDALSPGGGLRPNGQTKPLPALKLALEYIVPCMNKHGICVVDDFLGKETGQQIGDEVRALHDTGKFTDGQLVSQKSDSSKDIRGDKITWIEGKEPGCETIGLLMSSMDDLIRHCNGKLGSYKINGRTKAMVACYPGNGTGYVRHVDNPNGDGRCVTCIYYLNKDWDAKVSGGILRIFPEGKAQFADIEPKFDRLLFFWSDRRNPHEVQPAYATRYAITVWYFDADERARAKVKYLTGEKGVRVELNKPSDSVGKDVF

The subject of data set [1] is SH-SY5Y. Description: Neuroprotective activity against H2O2-induced oxidative stress in human SH-SY5Y cells assessed as reduction in rate of cell death pretreated for 2 hrs followed by H2O2 challenge by phase contrast microscopic analysis. Format: functional, cell-based. In a few lines:
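SH-SY5Y cells pretreated with compound for 2 h (3–10 or 10–50 µM), then given 50 µM H2O2. Dead cells counted manually on phase-contrast images. Mean ± SEM from 4 separate cultures, one-way ANOVA with Dunnett's test.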

Data set [2] relates to SH-SY5Y. Description: Cytotoxicity against human SH-SY5Y cells assessed as reduction in cell viability upto 100 uM incubated for 24 hrs by MTT assay. Format: cell-based. In outline:
(§1)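 SH-SY5Y neuroblastoma cells, undifferentiated, grown in DMEM/F12 (43.5% each) with 10% FBS, pyruvate and glutaMAX at 37 C, 5% CO2. Cells harvested at 85–95% confluence and seeded for MTT, treated over 1–100 µM. MTT (0.1 mg/mL) added for 3 h at 37 C. Formazan dissolved in DMSO and read at 570 nm. Normalised to MEM vehicle (100%) and 0.25% triton X-100 (0%) controls.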

Data set [3] relates to SH-SY5Y. Nature of the data set: Cytotoxicity against human SH-SY5Y cells assessed as reduction in cell viability at 100 uM incubated for 24 hrs by MTT assay. Format: cell-based. In a few lines: as §1

`O=C1c2ccc3c4c(ccc(c24)C(=O)N1NC(=O)C(F)(F)F)CC3`: the IC50 at Egl nine homolog 1 was > 100 µM.
Regarding `O=C(CCn1cnnn1)N1CCC(O)(c2cccc(C(F)(F)F)c2)CC1`, on Egl nine homolog 1, the half-inhibitory concentration (IC50) was > 100 µM.
Regarding `Cc1nc(Sc2ncccc2C(=O)O)n[nH]1`, the Activity result is “Dose-Dependent Effect” with SH-SY5Y [1] and “Non-Toxic” in the data set with SH-SY5Y [2]. For the same compound, the IC50 on Egl nine homolog 1 turned out to be 4.09 µM.
Regarding `Cn1nc(C(=O)Nc2ccccc2Cl)cc1C(=O)O`, the half-inhibitory concentration (IC50) at Egl nine homolog 1 is > 100 µM.
Consider `Cc1c(Br)c(C(=O)Nc2ccc(Cl)cc2C(F)(F)F)nn1C`, for which the half-maximal inhibitory concentration (IC50) at Egl nine homolog 1 was > 100 µM.
As for `O=S(=O)(Nc1cc(C(F)(F)F)ccc1Cl)c1cccc2cccnc12`, the half-inhibitory concentration (IC50) at Egl nine homolog 1 was > 100 µM.
`CC(C)c1nc2cc(NC(=O)CCn3cnnn3)ccc2n1C`: the IC50 on Egl nine homolog 1 is > 100 µM.
The same measure, in the same setting: the same measure for `COC(=O)c1c(NC(=O)C2C(C(=O)O)[C@@H]3C=C[C@H]2CC3)sc(C)c1C` (stereo partly specified): 77.7 µM; for `O=C(Nc1ccccc1-c1nc2ccccc2c(=O)o1)C(F)(F)F`: > 100 µM.
For the compound `Cc1cc(NC(=O)c2nn(C)c(C)c2[N+](=O)[O-])no1`, on Egl nine homolog 1, the IC50 is > 100 µM.
Take `COCc1cc(O)nc(Nc2nc(C)c3ccc(C)cc3n2)n1`: the IC50 at Egl nine homolog 1 was > 100 µM.
For `O=C(O)c1cccc(NS(=O)(=O)c2cccc3cccnc23)c1`, the half-inhibitory concentration (IC50) at Egl nine homolog 1 is > 100 µM.
For `O=C(O)CCCN1C(=O)[C@@H]2[C@H](C1=O)[C@H]1C=C[C@@H]2C1`, the 50% inhibitory concentration (IC50) at Egl nine homolog 1 is > 100 µM.
With `Cc1ccc(-n2nc3c(SCC(=O)O)nnc(C)c3c2C)cc1`, the Activity entry in the data set with SH-SY5Y [3] was “Toxic”; in the data set with SH-SY5Y [1] it was “Dose-Dependent Effect”. Besides, the 50% inhibitory concentration (IC50) on Egl nine homolog 1 came out at 26 µM.
As for `C=CCN(CC=C)Cc1c(C)nc2ccccc2c1O`, the half-maximal inhibitory concentration (IC50) on Egl nine homolog 1 was > 100 µM.
Regarding `COc1cccc(NC(=O)COc2ccccc2P(=O)(O)O)c1`, the IC50 on Egl nine homolog 1 is > 100 µM.
`CSCCC(CO)NC(=O)Cn1nc(-n2nc(C)cc2C)ccc1=O` (stereo unspecified): the concentration for half-maximal inhibition (IC50) on Egl nine homolog 1 is > 100 µM.
